# Most compounds without a hit are left out; they make up all but 3% or so of the library.
# Kir21 inh: blocks the mouse Kir2.1 inward-rectifier potassium channel. P35561. HEK293-Kir2.1, FluxOR thallium flux fluorescence; hits give low values. B-score at 10 µM. 310,000 tested, 0.85% active;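 active = fluorescence ratio B-score at or below minus 3 SD of library scores, with starting-brightness B-score within 2 SD, cut at about -4.2 in these data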;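 note: channel flux triggered by added potassium and thallium sulfate stimulus; B-score of peak minus minimum fluorescence over baseline after thallium stimulus; more negative B-score means stronger Kir2.1 block with less thallium influx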
# Target sequence (P35561 whole entry, looked up): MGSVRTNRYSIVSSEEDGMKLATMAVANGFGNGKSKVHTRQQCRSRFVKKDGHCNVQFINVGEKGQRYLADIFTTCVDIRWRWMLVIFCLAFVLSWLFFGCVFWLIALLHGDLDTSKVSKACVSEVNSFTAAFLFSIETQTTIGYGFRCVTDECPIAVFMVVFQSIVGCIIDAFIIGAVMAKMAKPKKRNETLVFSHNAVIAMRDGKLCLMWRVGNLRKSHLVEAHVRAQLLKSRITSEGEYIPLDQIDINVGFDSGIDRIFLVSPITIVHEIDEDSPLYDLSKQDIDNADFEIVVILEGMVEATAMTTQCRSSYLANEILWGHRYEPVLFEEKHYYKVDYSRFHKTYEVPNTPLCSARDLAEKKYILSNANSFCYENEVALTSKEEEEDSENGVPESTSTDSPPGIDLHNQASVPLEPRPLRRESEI
# SR-BI uptake up: enhances SR-BI lipid uptake from DiI-HDL; activation, % at 12.5 µM; 320,000 tested, 0.096% active; CHO ldlA[mSR-BI] cells, DiI-HDL uptake fluorescence, 3 h; 100 = double the neutral-control signal; AID 504775;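 active = mean replicate activation of at least 60% and every replicate at or above 60%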;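 note: 0% = median plate neutral-control signal and 100% = twice that signal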
#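 Test system: SR-BI-overexpressing, LDLR-lacking CHO cells. Measured by: DiI fluorescence, bottom read. Medium: Ham's F12 with 0.5% BSA, HEPES 25 mM, pH 7.4. Timing: 3 h uptake period with compound, 37 °C.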
# TMEM16A inh: mouse TMEM16A channel inhibition, primary screen | Q8BHY3 | HEK293 TMEM16A/YFP iodide influx fluorescence, ionomycin | normalized B-score (activity score, 25-100; higher = stronger inhibition) at 10 µM | 310,000 tested, 1.2% active | AID 588511;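 active = ratio plate-corrected score three or more library SD toward inhibition, starting fluorescence score within five deviations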;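 note: score derived from kinetic fluorescence span divided by baseline fluorescence per well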
# TMEM16A act: activates or potentiates the mouse TMEM16A chloride channel; Q8BHY3; HEK293 TMEM16A/YFP-H148Q/I152L, iodide quench fluorescence; hits give low values; B-score at 10 µM; 340,000 tested, 0.3% active; AID 623877;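 active = fluorescence-ratio B-score plate-corrected deviation score at least 3 library SD below zero, with starting fluorescence score within 5 deviations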;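 note: channel opened by trigger with iodide after compound preincubation; score built on the fluorescence ratio of max minus min over baseline; more negative score means more quench and so TMEM16A activation or potentiation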
# DNA FID counter: counter-screen for HCV NS3 helicase inhibitors: DNA intercalator displacement. DNA fluorescent intercalator displacement, fluorescence. inhibition, % at 7.9 µM. 290,000 tested, 0.17% active; in the data active = inhibition above about 37%;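 note: 0% = vehicle and 100% = reference compound; higher means more ethidium bromide displaced from hairpin DNA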
# SR-BI HDL uptake: blocks mouse SR-BI lipid uptake from DiI-HDL; ldlA[mSR-BI] CHO cells, DiI-HDL uptake fluorescence, 3 h; AID 488896; inhibition, % at 12.5 µM; 320,000 tested, 0.96% active; Q61009;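 active = mean replicate inhibition of at least 70% and a set share of replicates each scoring 70 or more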;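 note: 0% = median of neutral control wells and 100% = median of positive control wells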
# Active calls of the source: *; i = inactive; x = no result given.
SMILES,Kir21 inh,SR-BI uptake up,TMEM16A inh,TMEM16A act,DNA FID counter,SR-BI HDL uptake
O=C(NNC(=O)c1cc(-c2ccncc2)nc2ccccc12)c1ccccc1O,1.55,-93.9,i,i,x,93.9*
COc1ccccc1CCC(=O)Nc1ccc2c(c1)CN(Cc1ccc(C)o1)CC2,-0.04,-81.1,i,i,-20.6,81.1*
N#CC(C#N)=C1C=CC=CN1/C(=C\c1ccccc1)C(=O)c1cccs1,-4.99*,-12.4,i,i,8.9,12.4
CN(CC(=O)Nc1nc2ccccc2s1)S(=O)(=O)c1ccc(Br)cc1,-1.7,4.8,25*,i,-10.7,-4.8
Cc1cccc(-c2cc3nc(-c4ccccc4)cc(N4CCC5(CC4)OCCO5)n3n2)c1,-0.66,-82.6,i,i,-16.1,82.6*
N#Cc1c(/N=C/c2ccccc2)oc(-c2ccccc2)c1-c1ccccc1,0.04,-6.9,i,i,-5.5,6.9
CCN(CC)S(=O)(=O)c1cccc(NC(=O)COC(=O)/C=C/c2cccs2)c1,0.02,x,i,i,-21.3,x
O=C(N/N=C/c1c(O)ccc2ccccc12)c1ccc(Br)o1,0.55,-124.3,i,i,-14.3,124.3*
Cc1ccc(C([O-])=C(C(=S)NCc2ccccc2)[n+]2cccc(CO)c2)cc1[N+](=O)[O-],x,10.2,x,i,x,-10.2
COc1ccc(CCNC(=O)COC(=O)c2ccco2)cc1OC,-0.42,5.1,i,i,-5.7,-5.1
COc1cc(NC(=O)[C@H]2CCCN2S(=O)(=O)c2cccc3cccnc23)cc(OC)c1OC,x,-7.4,i,i,x,7.4
COc1ccccc1C(=O)NC(CCSC)C(=O)OCC(=O)NC(=O)NCc1ccco1 (stereo unspecified),-1.23,13.1,i,-23.8*,-24.4,-13.1
O=C(CNC(=O)Cc1cccc2ccccc12)NCc1ccc(F)cc1,-5.2*,16.9,i,i,-19.0,-16.9
O=S(=O)(Nc1cccc(S(=O)(=O)N2CCCCC2)c1)c1ccc(Cl)s1,x,x,x,i,x,32.7
COCCNC(=O)c1ccc2c(=O)n(Cc3ccco3)c(SCC(=O)Nc3ccc(OC)cc3OC)nc2c1,0.91,-23.1,i,i,-28.2,23.1
CCN(CC)S(=O)(=O)c1cccc(C(=O)N/N=C/c2c(C)nn(-c3ccccc3)c2Cl)c1,-0.82,-72.7,i,i,0.2,72.7*
CCOC(=O)c1c(NC(=O)CSc2nnnn2-c2ccccc2)sc2c1CC(C)(C)NC2(C)C,-1.5,13.5,i,i,40.5*,-13.5
CC(=O)Nc1sc2c(c1C#N)CCCC2,0.3,-18.9,i,i,-1.3,18.9
Oc1ccc2ccccc2c1N=Nc1ccccn1,-2.38,-20.2,i,i,1.1,20.2
O=c1c2ccccc2oc2ccc(-c3ccc4cc[nH]c4c3)cc12,x,-24.8,x,i,x,24.8
COc1ccc(N2CCN(C(=O)CNC(=O)Cn3cnc4sc(C)c(C)c4c3=O)CC2)cc1,-0.84,-14.4,i,i,-19.3,14.4
Cc1ccc(S(=O)(=O)N2CCC(=O)N(C(COCc3cccc(C)c3)Cc3ccccc3)CC2)cc1 (stereo unspecified),3.1,-15.2,i,-21.9*,-29.4,15.2
O=C(c1ccccc1)c1cc([N+](=O)[O-])ccc1N1CCCC1,-1.15,-20.9,i,i,2.4,20.9
Cc1cccc(C)c1-n1cccc1/C=C1\SC(=S)N(c2cccc(C(=O)O)c2)C1=O,1.04,-38.8,100*,i,-10.9,38.8
CCCCNC(=O)C(CC)(ONc1ccccc1C(F)(F)F)c1ccccc1OC (stereo unspecified),x,-9.4,x,i,x,9.4
SMILES,Kir21 inh,SR-BI uptake up,TMEM16A inh,TMEM16A act,DNA FID counter,SR-BI HDL uptake
O=C(c1ccc(Br)cc1)c1cc([N+](=O)[O-])ccc1N1CCCCC1,1.29,-87.8,i,i,9.0,87.8*
COc1cccc(-c2csc(NC(=O)Nc3ccccc3)n2)c1,-0.51,-77.3,i,i,-6.9,77.3*
CCc1cc(=O)[nH]c(SCC(=O)N2CCC(Cc3ccccc3)CC2)n1,0.23,20.3,i,i,x,-20.4
COc1ccc(OCCCC(=O)OC(C)C(=O)Nc2ccc(S(N)(=O)=O)cc2)cc1 (stereo unspecified),0.05,-12.2,i,i,x,12.2
Cc1ccc(NC(=O)/C(=C\c2ccc([N+](=O)[O-])cc2)NC(=O)c2ccccc2)cc1,1.09,-22.4,i,i,5.2,22.4
COc1cc(C(=O)Nc2nc3ccc(C)cc3s2)ccc1OCc1c(C)noc1C,-1.42,-55.6,i,i,-2.7,55.6
